The term IC50 denotes the point on the concentration scale where inhibition reaches its midpoint. Low readings indicate greater potency in that assay, high ones weaker potency in that assay.

Like-named read-outs stand apart in the source and are kept apart here.

Consider three compounds from PMC7214649 (Clinical and Translational Science, 2020).

Series [1] is classed as in vivo, human.
Series [2] deals with T1, P-gp (Homo sapiens, UniProt P08183). Type of series: in vivo.
For series [3], the target named is T1, P-gp. The conditions noted are these: single dose venetoclax 100 mg, female healthy volunteers; cited from earlier work.
The conditions of series [4]: cited from earlier work.
Series [5] is classed as in vivo, human. The source holds these as a separate data set.
The test system of series [6] is CYP3A. Description: Ritonavir-venetoclax drug interaction study, observed exposure ratios. Type of series: in vivo, human. The procedure, abridged:
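20 female subjects, […], all drugs given orally; serial blood sampling for plasma levels of both the test compound and the CYP3A inhibitor. Validated assays had LLOQ 2.11 ng/mL (test compound) and 9.73 ng/mL (inhibitor), bias -4.7% to 7.1%, and CV 1.6% to 9.6%. Ratio is Cmax or AUC on coadministration over dosing alone; AUC96 runs 0–96 h postdose.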

The conditions of series [7]: fed conditions; cited from earlier work.
Where [8] appears, read: Cohort 1: venetoclax 10 mg with single dose ritonavir 50 mg vs venetoclax alone, period 1 day 1 vs period 2 day 1.
[9] abbreviates: Cohort 2: venetoclax 10 mg with single dose ritonavir 100 mg vs venetoclax alone, period 1 day 1 vs period 2 day 1.
The mark [10] stands for this setting: Cohort 3: venetoclax 10 mg with ritonavir 50 mg q.d. for 11 days vs venetoclax alone, multiple-dose effect, period 1 day 1 vs period 2 day 11.

T1 sequence (P08183 whole entry): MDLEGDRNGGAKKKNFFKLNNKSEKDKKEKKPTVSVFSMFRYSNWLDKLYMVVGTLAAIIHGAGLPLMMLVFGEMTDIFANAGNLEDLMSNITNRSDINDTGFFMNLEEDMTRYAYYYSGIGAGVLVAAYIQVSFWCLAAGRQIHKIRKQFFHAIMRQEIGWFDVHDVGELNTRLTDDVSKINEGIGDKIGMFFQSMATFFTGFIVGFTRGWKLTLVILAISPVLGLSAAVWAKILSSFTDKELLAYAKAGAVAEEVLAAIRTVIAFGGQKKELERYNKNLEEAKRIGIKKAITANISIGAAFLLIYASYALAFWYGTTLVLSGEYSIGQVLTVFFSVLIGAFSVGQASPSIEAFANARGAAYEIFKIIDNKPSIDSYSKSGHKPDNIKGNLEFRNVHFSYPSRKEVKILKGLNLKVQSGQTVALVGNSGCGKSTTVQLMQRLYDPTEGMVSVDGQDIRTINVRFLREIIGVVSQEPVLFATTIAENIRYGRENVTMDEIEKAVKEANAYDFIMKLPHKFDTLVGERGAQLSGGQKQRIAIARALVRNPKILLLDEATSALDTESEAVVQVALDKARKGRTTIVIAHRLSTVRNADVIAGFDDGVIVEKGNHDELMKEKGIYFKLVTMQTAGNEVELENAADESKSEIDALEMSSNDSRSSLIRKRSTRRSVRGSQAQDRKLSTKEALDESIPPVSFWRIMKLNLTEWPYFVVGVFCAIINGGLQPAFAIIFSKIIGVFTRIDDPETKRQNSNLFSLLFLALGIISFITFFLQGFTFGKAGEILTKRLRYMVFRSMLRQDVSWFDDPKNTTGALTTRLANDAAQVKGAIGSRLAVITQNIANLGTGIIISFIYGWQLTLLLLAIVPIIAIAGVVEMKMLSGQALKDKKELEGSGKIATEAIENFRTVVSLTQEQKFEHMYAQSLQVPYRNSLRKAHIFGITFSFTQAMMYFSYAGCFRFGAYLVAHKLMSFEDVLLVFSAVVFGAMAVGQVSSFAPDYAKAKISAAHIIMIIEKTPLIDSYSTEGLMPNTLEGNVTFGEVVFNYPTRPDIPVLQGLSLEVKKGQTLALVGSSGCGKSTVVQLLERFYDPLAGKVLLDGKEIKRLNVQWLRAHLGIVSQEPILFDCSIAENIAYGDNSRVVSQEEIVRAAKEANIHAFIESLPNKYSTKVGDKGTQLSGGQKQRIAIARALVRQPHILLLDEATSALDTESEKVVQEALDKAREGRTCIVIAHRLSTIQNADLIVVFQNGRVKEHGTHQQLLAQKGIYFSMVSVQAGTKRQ

Regarding `C[C@H]1O[C@@H](O[C@H]2[C@@H](O)C[C@H](O[C@H]3[C@@H](O)C[C@H](O[C@H]4CC[C@@]5(C)[C@H](CC[C@@H]6[C@@H]5C[C@@H](O)[C@]5(C)[C@@H](C7=CC(=O)OC7)CC[C@]65O)C4)O[C@@H]3C)O[C@@H]2C)C[C@H](O)[C@@H]1O` [digoxin], in series [1] (VEN-DIG model), the “CL BSV (between subject variability)” value was determined as 12.3 %CV and the “V2 BSV (between subject variability)” value worked out at 28.9 %CV. For the same compound, in series [1] (VEN-DIG model final estimate), the “ALAG (absorption lag time)” value was 0.536 h, the “Fe (fraction of administered drug excreted into the urine)” value was 0.438%, the “Ka (first-order absorption rate constant)” value is 0.777 h⁻¹ and the “V2 (volume of central compartment)” value is 150 L. Further, the “V3 (volume of peripheral compartment)” value in series [1] (VEN-DIG model final estimate) is 592 L. In addition, the clearance in series [1] (female, human, plasma, oral) is 262 mL/min. Also, in series [2] (with venetoclax), the “increase of digoxin bioavailability” value is recorded as 8%. In series [3], the “changes in digoxin half-life or renal clearance” value is on record as “no changes”, the “increase in digoxin AUC” value is 9% and the “increase in digoxin Cmax” value is given as 35%. For the same compound, the absolute bioavailability in series [4] is ~ 80%.
`CC(C)c1nc(CN(C)C(=O)N[C@H](C(=O)N[C@@H](Cc2ccccc2)C[C@H](O)[C@H](Cc2ccccc2)NC(=O)OCc2cncs2)C(C)C)cs1` [ritonavir]: in series [5] (RTV-VEN model), the “CL BSV (between subject variability)” value was 17.9 %CV and the “V2 BSV (between subject variability)” value is on record as 54.7 %CV. Besides, in series [5] (RTV-VEN model final estimate), the “V2 (volume of central compartment)” value is listed as 30.7 L. In series [5] (RTV-VEN model final estimate, first-order absorption), the “Ka (absorption rate constant)” value was 1.17 day⁻¹.
With `CC1(C)CCC(CN2CCN(c3ccc(C(=O)NS(=O)(=O)c4ccc(NCC5CCOCC5)c([N+](=O)[O-])c4)c(Oc4cnc5[nH]ccc5c4)c3)CC2)=C(c2ccc(Cl)cc2)C1` [venetoclax, Venetoclax], in series [6] (setting [8]), the “AUCinf ratio, Observed Central value” is reported as 6.1 and the “Cmax ratio, Observed Central value” was 2.4. Further, in series [6] (setting [9]), the “AUCinf ratio, Observed Central value” is listed as 8.1 and the “Cmax ratio, Observed Central value” was 2.3. Further, in series [6] (setting [10]), the “AUC96 ratio, Observed Central value” came out at 7.9 and the “Cmax ratio, Observed Central value” stood at 2.4. In series [5] (RTV-VEN model), the “CL BSV (between subject variability)” value is 32.6 %CV, the “T50 BSV (between subject variability)” value was found to be 26.1 %CV and the “V2 BSV (between subject variability)” value was 64 %CV. Further, in series [5] (RTV-VEN model final estimate), the “V2 (volume of central compartment)” value is given as 26.8 L and the “V3 (volume of peripheral compartment)” value is listed as 83.5 L. Besides, in series [5] (RTV-VEN model final estimate, time-dependent absorption), the “Kamax (maximum absorption rate constant)” value is 4.76 day⁻¹. In addition, the “γ (shape factor)” value in series [5] (RTV-VEN model, fixed, estimated value from venetoclax combined data) is listed as 5 (fixed ^*). The “CL BSV (between subject variability)” value in series [1] (VEN-DIG model) was 22 %CV. For the same compound, in series [1] (VEN-DIG model final estimate), the “ALAG (absorption lag time)” value is recorded as 1.72 h, the “Ka (first-order absorption rate constant)” value is 0.209 h⁻¹, the “V2 (volume of central compartment)” value was 19.1 L and the “V3 (volume of peripheral compartment)” value is reported as 25.4 L. Further, the IC50 in series [2] was 377 nM. The half-life in series [7] is given as ~ 15 hours.
